PGC1a acetyl inh: lowers PGC1a acetylation signal in U2OS cells; AlphaScreen anti-acetyl-lysine; with virally co-expressed GCN5 acetyltransferase; inhibition, % at 15.6 µM; 350,000 tested, 0.17% active; AID 651687;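 active = every replicate shows inhibition of at least 40%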
Ecoli rRNA inh: inhibitors of bacterial rRNA selective over humanized ribosomes; E. coli WT GFP vs humanized-ribosome RFP mutants, fluorescence, 24 h; stronger effect = lower value; DMSO median 0, no signal -100; 350,000 tested, 1.6% active; AID 720706; GFP signal change (wild-type ribosome), % (test concentration not listed);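 active = significant combined selectivity score with lowered wild-type GFP, culture density cut under 30%, mutant RFP and density less affected; inactive = any of these conditions unmet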
ARNT-TACC3 inh: disrupts binding between human ARNT and TACC3; 390,000 tested, 0.66% active; inhibition, % at 9.99 µM; Q9Y6A5; AlphaScreen His-ARNT PAS-B/GST-TACC3 binding, luminescence; TACC3 fragment carries E629A point mutation;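 active = mean inhibition of replicates at least 50% and at least half of replicates each reaching 50%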
ERAP1 inh: inhibitors of human ERAP1 aminopeptidase; inhibition, % at 10.7 µM; recombinant ERAP1, Leu-AMC fluorescence, 60 min; Q9NZ08; 340,000 tested, 0.15% active;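 active = mean replicate inhibition of at least 30%, or all replicates individually reaching that 30% level; inactive = mean below 30% and not every replicate reaching it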
CASP6 VEID inh: blocks human caspase-6 cleavage activity; purified caspase-6, Z-VEID-R110 cleavage fluorescence; inhibition, % at 12.5 µM; 350,000 tested, 0.53% active; AID 686996;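 active = mean inhibition across replicates at least about 35%, with every replicate also reaching that limit, limit read from the data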
Target sequence (P55212 24-179 limits assumed): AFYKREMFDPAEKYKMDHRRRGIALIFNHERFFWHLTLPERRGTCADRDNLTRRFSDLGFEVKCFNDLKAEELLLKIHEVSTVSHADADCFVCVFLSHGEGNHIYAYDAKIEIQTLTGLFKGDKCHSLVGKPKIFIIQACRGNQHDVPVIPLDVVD
Target sequence (P55212 194-293 limits assumed): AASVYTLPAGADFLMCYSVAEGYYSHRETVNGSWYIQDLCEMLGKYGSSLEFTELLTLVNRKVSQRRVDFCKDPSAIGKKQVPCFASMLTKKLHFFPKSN
S100A4 MyoIIA: S100A4-myosin IIA interaction inhibition | S100A4/TAMRA-MyoIIA peptide fluorescence polarization | inhibition, % at 10.7 µM | 360,000 tested, 0.14% active;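 active = mean inhibition of at least 70% across replicates, with every replicate also reaching that level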
Target sequence (P26447 whole entry, looked up): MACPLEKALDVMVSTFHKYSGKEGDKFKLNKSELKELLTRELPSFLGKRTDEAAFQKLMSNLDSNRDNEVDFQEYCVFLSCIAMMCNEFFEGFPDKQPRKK
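incubation = readout 5 min after mixing, signal stable up to 60 min | system = S100A4 monomer protein | buffer or medium = HEPES pH 7.2 with CaCl2, KCl, NaCl, DTT, Triton | benchmarks = neutral control DMSO, positive control TFP | also added = fluorescent myosin IIA peptide, 5 nM | compound dosing = one concentration per compound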
A number is an active result. This is a sample that favours compounds with a hit; in the whole collection about 2.4% have one here.

Results for O=C(NNC(=O)c1cc(-c2ccc(Br)cc2)nc2ccccc12)c1csc(N2CCOCC2)n1 ?
PGC1a acetyl inh: inactive; ARNT-TACC3 inh: inactive; ERAP1 inh: inactive; CASP6 VEID inh: inactive; S100A4 MyoIIA: inactive

Results for C[C@@H]1CN([C@H](C)CO)C(=O)c2cccc(NS(=O)(=O)c3ccccc3)c2O[C@H]1CN(C)C(=O)NC1CCCCC1 ?
PGC1a acetyl inh: inactive; Ecoli rRNA inh: inactive; ARNT-TACC3 inh: inactive; ERAP1 inh: inactive; CASP6 VEID inh: inactive; S100A4 MyoIIA: inactive

Results for O=C(c1ccccc1F)N1CCCc2ccccc21 ?
PGC1a acetyl inh: inactive; Ecoli rRNA inh: inactive; ARNT-TACC3 inh: inactive; ERAP1 inh: inactive; CASP6 VEID inh: inactive; S100A4 MyoIIA: inactive

How did COCCn1c(C)c(C)c2c(NCCc3ccccc3)ncnc21 do in these assays?
PGC1a acetyl inh: 51; Ecoli rRNA inh: inactive; ARNT-TACC3 inh: inactive; ERAP1 inh: inactive; CASP6 VEID inh: inactive; S100A4 MyoIIA: inactive

How did Cc1[nH]c2ccccc2c1CN1CCC(Cc2ccccc2)CC1 do in these assays?
PGC1a acetyl inh: inactive; Ecoli rRNA inh: -42.3; ARNT-TACC3 inh: inactive; ERAP1 inh: inactive; CASP6 VEID inh: inactive; S100A4 MyoIIA: inactive

What do the screens show for `CCCNC(=O)N1CC2(C1)CN(C(=O)CC1CC1)[C@@H](CO)c1c2c2ccc(OC)cc2n1C`?
PGC1a acetyl inh: inactive; Ecoli rRNA inh: inactive; ERAP1 inh: inactive; CASP6 VEID inh: inactive; S100A4 MyoIIA: inactive

How did Nc1ccc(Cc2nc3c(ccc4ccccc43)[nH]2)cc1 do in these assays?
PGC1a acetyl inh: inactive; ARNT-TACC3 inh: inactive; ERAP1 inh: inactive; CASP6 VEID inh: inactive; S100A4 MyoIIA: inactive

How did O=C(CSc1ccncc1)Nc1ccc2ccccc2c1 do in these assays?
PGC1a acetyl inh: inactive; Ecoli rRNA inh: -31; ARNT-TACC3 inh: inactive; ERAP1 inh: inactive; CASP6 VEID inh: inactive; S100A4 MyoIIA: inactive

Results for CC(C)c1ccc(NC(=O)c2n[nH]c(=O)c3ccccc23)cc1 ?
PGC1a acetyl inh: 108; Ecoli rRNA inh: inactive; ARNT-TACC3 inh: inactive; ERAP1 inh: inactive; CASP6 VEID inh: inactive; S100A4 MyoIIA: inactive

What do the screens show for `COc1cc(OC)c(-c2c3cc(O)c(=O)cc-3oc3cc(O)c(O)cc23)cc1OC`?
Ecoli rRNA inh: inactive; ERAP1 inh: inactive; CASP6 VEID inh: 64; S100A4 MyoIIA: inactive

Results for COc1cccc(/C=C(\C#N)c2nc3ccc(C)cc3[nH]2)c1OCC(=O)O ?
Ecoli rRNA inh: inactive; ARNT-TACC3 inh: inactive; ERAP1 inh: inactive; CASP6 VEID inh: inactive; S100A4 MyoIIA: inactive

How did O=c1cc[nH]c2c1ccc1c(=O)cc[nH]c12 do in these assays?
Ecoli rRNA inh: inactive; ARNT-TACC3 inh: 74; ERAP1 inh: inactive; CASP6 VEID inh: inactive; S100A4 MyoIIA: inactive

How did O=C(O)c1cc(-c2ccco2)nn1-c1ccc(Cl)cc1 do in these assays?
PGC1a acetyl inh: inactive; Ecoli rRNA inh: inactive; ARNT-TACC3 inh: inactive; ERAP1 inh: inactive; CASP6 VEID inh: 50.5; S100A4 MyoIIA: inactive

How did O=C(CN1CCCCC1)Nc1cc(Cl)ccc1Oc1ccccc1 do in these assays?
Ecoli rRNA inh: inactive; ARNT-TACC3 inh: inactive; ERAP1 inh: inactive; CASP6 VEID inh: inactive; S100A4 MyoIIA: inactive

What do the screens show for `CC1CC(C)CN(C(=O)/C=C/c2ccc([N+](=O)[O-])s2)C1` (stereo unspecified)?
Ecoli rRNA inh: -29; ARNT-TACC3 inh: inactive; ERAP1 inh: inactive; CASP6 VEID inh: inactive; S100A4 MyoIIA: inactive

What do the screens show for `COc1ccc(C(NC(C)=O)c2ccc3cccnc3c2O)c(OC)c1` (stereo unspecified)?
PGC1a acetyl inh: inactive; ARNT-TACC3 inh: 64

Results for COc1ccc(NC(=O)N(C)C[C@@H]2Oc3ccc(NC(=O)C4CC4)cc3C(=O)N([C@@H](C)CO)C[C@@H]2C)cc1 ?
PGC1a acetyl inh: inactive; Ecoli rRNA inh: inactive; ARNT-TACC3 inh: inactive; ERAP1 inh: inactive; CASP6 VEID inh: inactive; S100A4 MyoIIA: inactive

How did CCc1ccc2c(c1)CCCN2C(=O)c1ccccc1C(=O)O do in these assays?
PGC1a acetyl inh: inactive; ARNT-TACC3 inh: 49.0

How did C[C@@H]1CN([C@@H](C)CO)C(=O)Cc2cc(NS(=O)(=O)c3ccccc3)ccc2O[C@H]1CN(C)Cc1ccc(C(=O)O)cc1 do in these assays?
PGC1a acetyl inh: inactive; Ecoli rRNA inh: inactive; ERAP1 inh: inactive; CASP6 VEID inh: inactive; S100A4 MyoIIA: inactive

Results for CC(C)C(NC(=O)OCc1ccccc1)C(=O)NC(Cc1ccc(O)cc1)C(=O)O (stereo unspecified) ?
PGC1a acetyl inh: inactive; Ecoli rRNA inh: inactive; ARNT-TACC3 inh: inactive; ERAP1 inh: inactive; CASP6 VEID inh: inactive; S100A4 MyoIIA: inactive

What do the screens show for `Cc1noc(C)c1S(=O)(=O)N(C)C[C@@H]1Oc2ccc(NS(C)(=O)=O)cc2C(=O)N([C@H](C)CO)C[C@@H]1C`?
PGC1a acetyl inh: inactive

Results for CCOc1ccc2ccc(OCC)c(/C=N/n3cnnc3)c2c1 ?
Ecoli rRNA inh: -26.8; ARNT-TACC3 inh: inactive; ERAP1 inh: inactive; CASP6 VEID inh: inactive; S100A4 MyoIIA: inactive

What do the screens show for `CO[C@H]1CN(C)C(=O)c2cc(NC(=O)C3CC3)ccc2OC[C@H](C)N(C(C)=O)C[C@H]1C`?
PGC1a acetyl inh: inactive; Ecoli rRNA inh: inactive; ARNT-TACC3 inh: inactive; ERAP1 inh: inactive; CASP6 VEID inh: inactive; S100A4 MyoIIA: inactive

Results for CC(CNC(=O)c1ccc(OC2CCN(Cc3ccccn3)CC2)cc1)c1ccccc1 (stereo unspecified) ?
Ecoli rRNA inh: inactive; ARNT-TACC3 inh: inactive; ERAP1 inh: inactive; CASP6 VEID inh: 45.3; S100A4 MyoIIA: inactive

How did Cc1c(CCO)c(=O)n(-c2ccccc2)n1S(=O)(=O)c1c(Cl)cc(Cl)cc1Cl do in these assays?
PGC1a acetyl inh: inactive; ARNT-TACC3 inh: 56.6

Results for CO[C@@H]1CN(C)C(=O)c2ccc(NC(=O)Nc3ccccc3F)cc2OC[C@@H](C)N(C(=O)c2cnccn2)C[C@H]1C ?
PGC1a acetyl inh: inactive; Ecoli rRNA inh: inactive; ARNT-TACC3 inh: inactive; ERAP1 inh: inactive; CASP6 VEID inh: inactive; S100A4 MyoIIA: inactive

How did CCCNC(=O)N1CC2(CN(C(C)=O)C2)c2c(n(C)c3cc(OC)ccc23)[C@@H]1CO do in these assays?
Ecoli rRNA inh: inactive

How did COc1cccc(N2CCN(S(=O)(=O)c3cc4c(cc3C)N(C)CCO4)CC2)c1 do in these assays?
Ecoli rRNA inh: inactive; ARNT-TACC3 inh: inactive; ERAP1 inh: inactive; CASP6 VEID inh: inactive; S100A4 MyoIIA: inactive

Results for CCCC(=O)Nc1ccc2c(c1)OC[C@H](C)N(C(=O)C1CCCC1)C[C@H](C)[C@H](OC)CN(C)C2=O ?
PGC1a acetyl inh: inactive; Ecoli rRNA inh: inactive; ARNT-TACC3 inh: inactive; ERAP1 inh: inactive; CASP6 VEID inh: inactive; S100A4 MyoIIA: inactive

Screening data (PubChem BioAssay)
